Tests used:
Nucleic Acid = assay: Binding affinity to DNA assessed as intercalation after 24 hrs by DNA-methyl green assay; assay type: nucleic-acid assay
How it was run: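 DNA-methyl green reagent (20 mg in 100 mL 0.05 M Tris HCl pH 7.5 with 7.5 mM MgSO4, stirred 24 h at 37 °C) was added to dried compound. A620 was read at 0 and after 24 h at 25 °C. […] Cryptolepine was the positive control.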

[1] = biological target: T1, Histidine-rich protein PFHRP-II (Plasmodium falciparum, UniProt P05227); assay: Inhibition of beta-hematin formation at 5 milliequivalent after 18 hrs by microtiter plate assay; assay type: functional
T1 sequence (P05227 whole entry): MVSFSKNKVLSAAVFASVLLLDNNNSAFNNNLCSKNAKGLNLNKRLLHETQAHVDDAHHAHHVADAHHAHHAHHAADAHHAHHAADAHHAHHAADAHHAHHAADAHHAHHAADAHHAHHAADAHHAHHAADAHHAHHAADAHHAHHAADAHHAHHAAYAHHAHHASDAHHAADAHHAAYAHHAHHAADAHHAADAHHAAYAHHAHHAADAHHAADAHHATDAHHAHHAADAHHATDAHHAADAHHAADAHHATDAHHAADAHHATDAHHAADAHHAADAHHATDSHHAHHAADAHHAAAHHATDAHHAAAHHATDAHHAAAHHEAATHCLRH

Plasmodium falciparum = assay: Antiplasmodial activity against chloroquine-sensitive Plasmodium falciparum Ghana in human erythrocytes after 72 hrs by Malstat assay; assay type: functional, organism-based
How it was run: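 P. falciparum Ghana strain grown in human erythrocytes in RPMI-1640 at 37 °C under 3% O2, 4% CO2, 93% N2. Exposure to compounds lasted 72 h. Multiplication was read by Malstat with absorbance at 655 nm, and % growth inhibition was taken against negative blanks.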

[2] = Cytotoxicity against human MRC5 SV2 cells after 72 hrs by resazurin-based fluorometric assay; assay type: cell-based; conditions: MRC5, 72 h
How it was run: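 MRC-5 SV2 fibroblasts were kept in MEM with 20 mM L-glutamine and 5% FCS at 37 °C, 5% CO2. Cells were seeded at 10⁴/well onto prediluted compounds and incubated 72 h. Viability was read fluorimetrically after resazurin addition.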

[3] = Selectivity index, ratio of IC50 for human MRC5 SV2 cells to IC50 for chloroquine-sensitive Plasmodium falciparum Ghana; assay type: toxicity, cell-based; conditions: read-out: Ratio IC50
[4] = biological target: T1, Histidine-rich protein PFHRP-II; assay: Inhibition of beta-hematin formation after 18 hrs by microtiter plate assay; assay type: functional

Compound | IC50 (Nucleic Acid) [µM] | IC50 [1] | IC50 (Plasmodium falciparum) [µM] | IC50 [2] [µM] | selectivity ratio [3] | IC50 [4] [milliequivalent]
Clc1ccc2c(Cl)c3c(nc2c1)[nH]c1ccccc13 | > 1000 | Not Active | > 64 | > 64 | – | –
Cn1c2nc3ccccc3c-2cc2ccccc21 [NEOCRYPTOLEPINE] | – | – | – | 11 | 0.4 | 5.97
CN(C)CCNc1c2c3ccccc3nc-2n(C)c2ccc(Cl)cc12 | 164 | Not Active | < 0.25 | < 0.25 | – | –
CN1CCN(c2c3c4ccccc4nc-3n(C)c3ccc(Cl)cc23)CC1 | 358 | Not Active | 2.1 | 1 | 0.5 | –
Cn1c2nc3cc(Cl)ccc3c-2cc2ccccc21 | > 1000 | – | > 64 | > 64 | – | 1.55
CCN(CC)CCCC(C)Nc1c2c(Cl)cccc2nc2[nH]c3ccccc3c12 (stereo not drawn) | > 1000 | – | 1.2 | 20 | 17 | 3.05
Cn1c2nc3ccccc3c-2c(N2CCC(N3CCCCC3)CC2)c2cc(Cl)ccc21 | 180 | Not Active | 2.46 | 4.4 | 2 | –
Cn1c2nc3ccccc3c-2c(Cl)c2cc(Cl)ccc21 | > 1000 | Not Active | > 64 | > 64 | – | –
Cn1c2nc3ccccc3c-2cc2ccc(Cl)cc21 | – | – | 41.1 | 21 | 0.5 | –
Cn1c2nc3ccccc3c-2cc2cc(Cl)ccc21 | > 1000 | – | 52 | > 64 | > 1 | 1.31
CCN(CC)CCCC(C)Nc1ccc2c3cc4ccccc4n(C)c-3nc2c1 (stereo not drawn) | 219 | – | 0.01 | 18 | 1800 | 4.4
Clc1ccc2nc3[nH]c4ccccc4c3c(NCCN3CCOCC3)c2c1 | > 1000 | Not Active | 33 | > 64 | > 2 | –
CCN(CC)CCCC(C)Nc1c2c3ccccc3nc-2n(C)c2ccccc12 (stereo not drawn) | 312 | – | 0.62 | 20 | 32 | 4.11
Cn1c2nc3ccccc3c-2c(N2CCN(CCO)CC2)c2cc(Cl)ccc21 | 376 | Not Active | 2.28 | 0.82 | 0.4 | –
CCN(CC)CCCC(C)Nc1ccc2cc3c4ccccc4nc-3n(C)c2c1 (stereo not drawn) | – | – | 0.015 | 16 | 1070 | –
Clc1ccc2nc3[nH]c4ccccc4c3c(Cl)c2c1 | > 1000 | Not Active | > 64 | > 64 | – | –
CCN(CC)CCCC(C)Nc1c2ccc(Cl)cc2nc2[nH]c3ccccc3c12 (stereo not drawn) | > 1000 | – | 0.14 | 15 | 107 | 4.43
Cn1c2nc3ccccc3c-2c(Cl)c2ccc(Cl)cc21 | – | – | > 64 | 27 | < 0.4 | 1.14
CCN1CCCC1CNc1c2cc(Cl)ccc2nc2[nH]c3ccccc3c12 (stereo not drawn) | > 1000 | – | 0.38 | 15 | 39 | 1.53
